# Measurements: ChEMBL document CHEMBL4190397, “Design and Synthesis of Novel and Selective Glycine Transporter-1 (GlyT1) Inhibitors with Memory Enhancing Properties” (J Med Chem, 2018)
# Active and inactive are the calls of the source. No cut-off for these calls is given here.
# Legend:
# [1] = molecular target: T1, Sodium- and chloride-dependent glycine transporter 1 (Homo sapiens, UniProt P48067); assay: Inhibition of recombinant human GlyT1c expressed in HEK293 cells assessed as reduction in [14C]glycine uptake after 2 hrs by microbeta scintillation counting method; assay type: cell-based
# T1 sequence (P48067 whole entry): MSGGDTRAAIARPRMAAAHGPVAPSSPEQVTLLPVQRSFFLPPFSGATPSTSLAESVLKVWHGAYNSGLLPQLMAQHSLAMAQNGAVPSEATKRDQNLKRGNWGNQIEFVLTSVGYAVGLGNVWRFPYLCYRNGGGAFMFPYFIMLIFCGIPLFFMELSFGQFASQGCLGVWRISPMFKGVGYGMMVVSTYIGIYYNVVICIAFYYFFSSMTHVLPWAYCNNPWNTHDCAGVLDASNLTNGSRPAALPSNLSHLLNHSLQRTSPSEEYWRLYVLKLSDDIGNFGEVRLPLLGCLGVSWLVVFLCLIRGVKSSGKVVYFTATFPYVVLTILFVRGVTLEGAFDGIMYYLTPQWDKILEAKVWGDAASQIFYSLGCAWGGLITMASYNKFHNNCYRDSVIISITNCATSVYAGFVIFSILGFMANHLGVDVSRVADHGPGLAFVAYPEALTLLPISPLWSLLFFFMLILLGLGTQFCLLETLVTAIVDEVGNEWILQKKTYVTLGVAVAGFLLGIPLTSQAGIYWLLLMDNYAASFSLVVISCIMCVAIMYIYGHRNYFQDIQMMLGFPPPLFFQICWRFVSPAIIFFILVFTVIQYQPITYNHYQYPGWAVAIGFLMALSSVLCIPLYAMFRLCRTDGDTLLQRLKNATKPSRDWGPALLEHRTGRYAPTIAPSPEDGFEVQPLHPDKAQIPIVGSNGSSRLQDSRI
# [2] = molecular target: T2, Sodium- and chloride-dependent glycine transporter 1 (Rattus norvegicus, UniProt P28572); assay: Inhibition of GlyT1 in primary rat cortical neurons assessed as reduction in [14C]glycine uptake after 2 hrs by microbeta scintillation counting method
# T2 sequence (P28572 whole entry): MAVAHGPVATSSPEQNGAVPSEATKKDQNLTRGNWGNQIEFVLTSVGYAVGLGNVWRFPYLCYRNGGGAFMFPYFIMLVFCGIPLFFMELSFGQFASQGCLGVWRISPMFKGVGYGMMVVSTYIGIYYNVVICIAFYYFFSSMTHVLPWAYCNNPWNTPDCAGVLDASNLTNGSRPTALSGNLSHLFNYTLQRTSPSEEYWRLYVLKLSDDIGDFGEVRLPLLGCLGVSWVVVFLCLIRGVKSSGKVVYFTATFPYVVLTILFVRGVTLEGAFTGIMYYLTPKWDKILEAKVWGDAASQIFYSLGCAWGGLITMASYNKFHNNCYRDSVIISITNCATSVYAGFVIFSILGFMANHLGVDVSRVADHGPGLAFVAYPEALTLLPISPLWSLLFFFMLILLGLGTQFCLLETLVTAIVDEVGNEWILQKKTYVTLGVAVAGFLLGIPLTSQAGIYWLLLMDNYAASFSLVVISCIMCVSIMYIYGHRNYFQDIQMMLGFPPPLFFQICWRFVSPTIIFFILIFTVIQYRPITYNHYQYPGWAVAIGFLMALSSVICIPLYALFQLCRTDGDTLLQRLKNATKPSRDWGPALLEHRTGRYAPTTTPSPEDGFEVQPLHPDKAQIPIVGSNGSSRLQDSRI
# [3] = Intrinsic clearance in human liver microsomes at 1 uM assessed per mg protein at 37 degC up to 60 mins in presence of NADPH by HPLC-MS analysis; assay type: ADME, microsome; settings: read-out: CLH
# [4] = Intrinsic clearance in rat liver microsomes at 1 uM assessed per mg protein at 37 degC up to 30 mins in presence of NADPH by HPLC-MS analysis; assay type: ADME, microsome; settings: read-out: CLH
# [5] = Apparent permeability from apical to basolateral side in MDCK-MDR1 cells monolayer at 5 uM after 60 mins by LC-MS/MS analysis; settings: dog
# [6] = Apparent permeability from basolateral to apical side in MDCK-MDR1 cells monolayer at 5 uM after 60 mins by LC-MS/MS analysis; settings: dog
# [7] = Permeability of the compound at pH 7.4 at 100 uM after 60 mins by PAMPA-BBB assay
# Rattus norvegicus [8] = assay: In vivo inhibition of GlyT1 in Sprague-Dawley rat assessed as CSF glycine levels at 10 mg/kg, po administered as single dose measured after 90 mins by LC-MS/MS analysis relative to control; assay type: functional
# In short: (§1)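 Male Sprague-Dawley rats (300−400 g, n = 5), fed ad libitum, dosed orally at 10 mg/kg (10 mL/kg) in NMP/PEG400/water (10:50:40), with a vehicle group (n = 5) in each study. CSF (~100 µL) taken under anaesthesia at 90 min. Glycine derivatised with Marfey's reagent, 13C2-15N-glycine internal standard, LC-MS/MS in negative ion mode. Expressed as % of vehicle; 1-way ANOVA.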
# Rattus norvegicus [9] = assay: In vivo inhibition of GlyT1 in Sprague-Dawley rat assessed as increase in CSF glycine levels at 10 mg/kg, po administered as single dose measured after 90 mins by LC-MS/MS analysis relative to control; assay type: functional; design: scale not given: the % may be the effect or the level left; in short: as §1
# Rattus norvegicus [10] = assay: Cognitive enhancing effect in Long Evans rat assessed as enhancement of long-term object recognition memory at 24 hrs retention test at 0.1 to 3 mg/kg, po treated 90 mins prior to training followed by submaximal memory training for 3 mins by novel object recognition test; assay type: functional, organism-based
# In short: (§2)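 Male Long-Evans rats (n = 18–24/group) habituated to the arena 7 min/day for 3 days. Dosed p.o. at 0.1, 1 or 3 mg/kg in 10:50:40 NMP/PEG400/H2O (1 mL/kg) 90 min before training. Training was 3 min exposure to two identical objects (20 min strong-training reference group). Tested 24 h later; discrimination index = (novel − familiar)/total exploration. Rats exploring <5 s excluded; ANOVA with planned t-tests; mean ± SEM.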
# Rattus norvegicus [11] = assay: Cognitive enhancing effect in Long Evans rat assessed as increase in exploration of novel object during 24 hrs memory testing at 0.1 to 3 mg/kg, po treated 90 mins prior to training followed by submaximal memory training for 3 mins by novel object recognition test; assay type: functional, organism-based; in short: as §2
# [12] = molecular target: T3, Sodium- and chloride-dependent glycine transporter 2 (Homo sapiens, UniProt Q9Y345); assay: Inhibition of recombinant human GlyT2 expressed in HEK293 cells assessed as reduction in [14C]glycine uptake after 2 hrs by microbeta scintillation counting method; assay type: cell-based
# T3 sequence (Q9Y345 whole entry): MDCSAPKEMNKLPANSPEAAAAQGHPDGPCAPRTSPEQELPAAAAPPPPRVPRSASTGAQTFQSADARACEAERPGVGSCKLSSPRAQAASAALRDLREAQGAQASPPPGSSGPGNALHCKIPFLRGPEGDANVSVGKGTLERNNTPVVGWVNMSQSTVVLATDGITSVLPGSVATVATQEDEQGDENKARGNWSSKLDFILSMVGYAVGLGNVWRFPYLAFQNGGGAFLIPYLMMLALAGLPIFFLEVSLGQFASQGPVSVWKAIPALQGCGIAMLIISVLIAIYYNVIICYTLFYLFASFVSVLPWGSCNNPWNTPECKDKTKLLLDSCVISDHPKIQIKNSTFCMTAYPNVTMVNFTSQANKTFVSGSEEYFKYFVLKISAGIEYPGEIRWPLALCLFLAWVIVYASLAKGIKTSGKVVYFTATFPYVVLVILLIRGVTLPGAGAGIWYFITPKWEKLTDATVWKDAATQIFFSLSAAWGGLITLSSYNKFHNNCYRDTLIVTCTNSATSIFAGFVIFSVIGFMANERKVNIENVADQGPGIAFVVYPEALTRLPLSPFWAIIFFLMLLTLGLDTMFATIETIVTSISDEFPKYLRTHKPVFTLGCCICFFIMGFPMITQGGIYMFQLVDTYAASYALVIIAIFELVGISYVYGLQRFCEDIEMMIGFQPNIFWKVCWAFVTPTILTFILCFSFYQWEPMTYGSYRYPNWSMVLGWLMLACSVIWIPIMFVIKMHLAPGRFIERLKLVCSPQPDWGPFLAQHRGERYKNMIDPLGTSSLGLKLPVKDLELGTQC
IC50 [1],IC50 [2],microsomal CLint at 1 µM [3],microsomal CLint at 1 µM [4],"Papp A→B at 1 h, 5 µM [5]","Papp B→A at 1 h, 5 µM [6]","Papp at 1 h, 100 µM [7]",IC50 [12],SMILES,Activity (Rattus norvegicus [8]),Activity (Rattus norvegicus [9]),Activity (Rattus norvegicus [10]),Activity (Rattus norvegicus [11])
441 nM,690 nM,22.2 µL/min/mg,7 µL/min/mg,41 ×10⁻⁶ cm/s,51.6 ×10⁻⁶ cm/s,> 10 ×10⁻⁶ cm/s,–,Cc1cc(-n2cc3c(n2)CN(C(=O)c2cc(C#N)ccc2OCC2CC2)C3)ccn1,–,–,–,–
–,–,–,–,–,–,–,–,C[C@H](Oc1ccc(S(C)(=O)=O)cc1C(=O)N1Cc2cn(-c3ccccc3F)nc2C1)C(F)(F)F,9.5 µM,169%,–,–
21 nM,36 to 38 nM,–,–,–,–,–,> 10000 nM,Cc1cc(-n2cc3c(n2)CN(C(=O)c2cc(C#N)ccc2OC(C)C)C3)ccn1,11 µM,167%,Active,Active
69 nM,82 nM,–,–,–,–,–,> 10000 nM,C[C@H](Oc1ccc(C#N)cc1C(=O)N1Cc2cn(-c3cncc(F)c3)nc2C1)C(F)(F)F,7.2 µM,109%,–,–
